Experimental findings from ChEMBL document CHEMBL4837245, “Discovery of VU6028418: A Highly Selective and Orally Bioavailable M4 Muscarinic Acetylcholine Receptor Antagonist” (ACS Med Chem Lett, 2021) are described below.

One series concerns the target CYP3A4 (Homo sapiens, UniProt P08684). In words: Inhibition of CYP3A4 in human liver microsomes using midazolam as substrate preincubated for 15 mins followed by NADPH addition and measured after 8 mins by LC-MS/MS analysis. In kind it is ADME. The following applies: human, liver microsomes, probe midazolam; time 23 min; read-out: INH. The essentials: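 Cocktail CYP450 inhibition assay run in human liver microsomes.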
Background: Microsomes from liver hold many membrane-bound enzymes, among them those of drug oxidation.

Series [1] can be described thus: Ratio of free drug concentration in CSF to plasma of Sprague-Dawley rat at 1 mg/kg, iv. In kind it is ADME, organism-based.
Series [2] is described as follows: Clearance in CD-1 mouse plasma at 1.0 mg/kg, iv measured upto 24 hrs by LC-MS/MS analysis. In kind it is ADME, organism-based. The essentials: (§1)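 Single iv and oral (suspension) dosing; iv/po doses 1/10 mg/kg in SD rat, 1/3 mg/kg in CD-1 mouse and beagle dog. Plasma PK parameters are means from two to three animals per species.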
Series [3] in a line: Elimination half life in Sprague-Dawley rat at 1 mg/kg, iv measured upto 24 hrs by LC-MS/MS analysis. The series is classed as ADME, organism-based. The following applies: in vivo, read-out: beta t1/2 (converted). The essentials: as §1
Series [4] has as its target Muscarinic acetylcholine receptor M5 (Homo sapiens, UniProt P08912). As to the kind of experiment: Antagonist activity at human muscarinic M5 receptor expressed in CHO cells co-expressing Gqi5 assessed as inhibition of acetylcholine-induced calcium mobilization. The series is classed as functional. Summed up:
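CHO cells stably transfected with the given human mAChR subtype. Compound added before an EC80 concentration of acetylcholine; antagonism read as calcium mobilization. One independent determination in triplicate.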
For orientation: Calcium assays in cells follow changes in intracellular calcium, usually with a dye or a luminescent sensor.

The test system of the next series is P-gp (human). In words: Efflux ratio of apparent permeability basolateral to apical over apical to basolateral side at human P-gp in MDCK-MDR1 cells. The following applies: dog. In kind it is ADME, cell-based, Canis lupus familiaris. The essentials:
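MDCK cell monolayers overexpressing MDR1 (P-gp). Efflux ratio taken as Papp(B-to-A)/Papp(A-to-B).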

Series [5] deals with Voltage-gated inwardly rectifying potassium channel KCNH2 (Homo sapiens, UniProt Q12809). In words: Inhibition of human ERG by patch clamp assay. (In patch-clamp work, channel activity is measured electrically.)
A further series relates to Rattus norvegicus. In words: Reversal of haloperidol-induced catalepsy in rat at 1.0 mg/kg, po relative to control. In kind it is functional. Summed up:
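Rat haloperidol-induced catalepsy model with oral test dosing at 0.3, 1 and 3 mg/kg alongside vehicle-treated controls. Read-out is latency to withdraw, also expressed as % reversal of catalepsy. Groups compared by ANOVA.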

The nature of series [6]: Clearance in Beagle dog plasma at 1.0 mg/kg, iv measured upto 24 hrs by LC-MS/MS analysis. In kind it is ADME, organism-based, Canis lupus familiaris. The essentials: as §1
The nature of series [7]: AUC (0 to infinity) in Beagle dog at 3 mg/kg, po measured upto 24 hrs by LC-MS/MS analysis. In kind it is ADME, organism-based, Canis lupus familiaris. Also on record: route oral, dose 3 mg/kg, time <=24. As to conditions: in vivo. Summed up:
as §1

SMILES strings stand for the structures.

Sequence of Muscarinic acetylcholine receptor M5 (P08912 whole entry): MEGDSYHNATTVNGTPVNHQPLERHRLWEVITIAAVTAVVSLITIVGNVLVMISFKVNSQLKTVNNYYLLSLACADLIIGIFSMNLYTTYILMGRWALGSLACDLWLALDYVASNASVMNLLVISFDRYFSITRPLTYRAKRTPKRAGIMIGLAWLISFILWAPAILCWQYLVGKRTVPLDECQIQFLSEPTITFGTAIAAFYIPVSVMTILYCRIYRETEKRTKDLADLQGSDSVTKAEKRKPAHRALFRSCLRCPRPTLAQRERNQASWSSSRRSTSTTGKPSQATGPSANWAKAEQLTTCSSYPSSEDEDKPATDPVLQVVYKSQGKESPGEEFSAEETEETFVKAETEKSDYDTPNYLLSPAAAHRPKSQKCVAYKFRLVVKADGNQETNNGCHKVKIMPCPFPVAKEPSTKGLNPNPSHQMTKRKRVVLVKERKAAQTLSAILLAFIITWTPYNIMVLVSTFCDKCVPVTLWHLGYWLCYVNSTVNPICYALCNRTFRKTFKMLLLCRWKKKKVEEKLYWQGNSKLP
Sequence of Voltage-gated inwardly rectifying potassium channel KCNH2 (Q12809 whole entry): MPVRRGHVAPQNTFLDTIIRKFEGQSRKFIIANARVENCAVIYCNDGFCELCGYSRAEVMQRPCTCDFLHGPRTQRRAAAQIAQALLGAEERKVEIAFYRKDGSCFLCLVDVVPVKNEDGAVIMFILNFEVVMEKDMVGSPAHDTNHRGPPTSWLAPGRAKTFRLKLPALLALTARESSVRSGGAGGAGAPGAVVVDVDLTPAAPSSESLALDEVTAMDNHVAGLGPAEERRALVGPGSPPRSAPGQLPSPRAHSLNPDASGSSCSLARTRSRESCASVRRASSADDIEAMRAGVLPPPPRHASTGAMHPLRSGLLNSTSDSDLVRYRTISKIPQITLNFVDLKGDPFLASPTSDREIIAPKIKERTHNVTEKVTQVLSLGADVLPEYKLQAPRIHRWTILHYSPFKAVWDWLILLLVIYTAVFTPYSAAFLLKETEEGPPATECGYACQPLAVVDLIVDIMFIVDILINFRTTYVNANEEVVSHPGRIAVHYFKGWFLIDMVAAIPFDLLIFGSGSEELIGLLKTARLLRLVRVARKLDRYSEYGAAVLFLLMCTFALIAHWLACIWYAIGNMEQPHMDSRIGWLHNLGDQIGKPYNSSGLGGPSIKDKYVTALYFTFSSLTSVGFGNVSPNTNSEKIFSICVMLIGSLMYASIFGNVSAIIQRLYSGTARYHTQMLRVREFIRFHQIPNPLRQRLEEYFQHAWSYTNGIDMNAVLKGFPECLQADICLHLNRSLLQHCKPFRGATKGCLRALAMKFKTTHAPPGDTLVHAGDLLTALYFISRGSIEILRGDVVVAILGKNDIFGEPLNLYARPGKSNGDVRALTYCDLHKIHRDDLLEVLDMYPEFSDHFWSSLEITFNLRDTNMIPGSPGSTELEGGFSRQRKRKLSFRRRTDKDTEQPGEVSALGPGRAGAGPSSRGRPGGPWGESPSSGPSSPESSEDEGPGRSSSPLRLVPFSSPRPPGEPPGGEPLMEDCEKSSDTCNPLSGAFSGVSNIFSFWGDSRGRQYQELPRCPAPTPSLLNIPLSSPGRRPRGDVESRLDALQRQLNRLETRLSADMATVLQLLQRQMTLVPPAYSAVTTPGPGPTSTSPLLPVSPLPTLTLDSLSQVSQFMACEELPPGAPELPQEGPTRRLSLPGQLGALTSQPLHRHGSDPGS
Sequence of CYP3A4 (P08684 whole entry): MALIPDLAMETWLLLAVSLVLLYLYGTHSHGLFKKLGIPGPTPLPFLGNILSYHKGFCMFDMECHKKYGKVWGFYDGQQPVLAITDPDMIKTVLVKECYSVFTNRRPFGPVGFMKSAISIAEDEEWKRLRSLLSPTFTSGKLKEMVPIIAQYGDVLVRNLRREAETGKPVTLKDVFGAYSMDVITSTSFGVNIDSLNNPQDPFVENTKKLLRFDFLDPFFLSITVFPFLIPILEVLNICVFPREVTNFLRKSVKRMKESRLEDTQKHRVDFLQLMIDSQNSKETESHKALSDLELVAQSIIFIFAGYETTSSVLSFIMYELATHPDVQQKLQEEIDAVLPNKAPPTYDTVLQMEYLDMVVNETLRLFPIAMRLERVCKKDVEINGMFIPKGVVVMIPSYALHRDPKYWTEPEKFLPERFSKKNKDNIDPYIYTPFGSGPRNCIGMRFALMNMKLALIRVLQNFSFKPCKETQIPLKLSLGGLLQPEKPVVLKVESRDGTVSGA

Broadly, the clearance is the rate of elimination divided by the concentration. Lower therefore signals a low capacity for elimination. Usually efflux ratio stands for a quotient of directional permeabilities that is used to spot active efflux. As a reminder, the AUC is the area under the concentration-time curve, a measure of exposure. Lower therefore signals low exposure. For the compound `Fc1cc(F)c(F)c(-c2ccc(N[C@H]3C[C@@H]4CN(CC5CCOCC5)C[C@@H]4C3)nn2)c1`, on CYP3A4, the IC50 at 8 min was > 30 µM. Moreover, the Kp uu in series [1] was 0.24. Further, the clearance in series [2] came out at 17 mL/min/kg; in series [6], 43 mL/min/kg. For the same compound, in [3], the half-life is 13 h. The IC50 in [4] was > 10 µM; in series [5] it was 0.431 µM. Moreover, in the series with P-gp (human), the efflux ratio was 8.9. In addition, the Activity in the series on Rattus norvegicus is listed as 50.9%. Further, the AUC in series [7] was determined as 1100 ng·h/mL.
